Data reported in ChEMBL document CHEMBL4819106, “Aminopyrazole based CDK9 PROTAC sensitizes pancreatic cancer cells to venetoclax” (Bioorg Med Chem Lett, 2021).
The source made the active and inactive calls. No cut-off for these calls is given here.

Tests used:
[1] = target: Cyclin-dependent kinase 7 (Homo sapiens) (UniProt P50613); experiment: Inhibition of CDK7 in human HEK293 cells assessed as reduction in CDK7 level at 10 uM incubated for 24 hrs by Western blot analysis; type: cell-based
Outline: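 HEK293 cells were treated at indicated concentrations for 24 h. Lysates were analysed by western blot and probed for CDK family members, including CDK7 and CDK9.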

[2] = tested on: MIA PaCa-2; experiment: Antiproliferative activity against human MIA PaCa-2 cells assessed as cell growth inhibition at 5 uM measured after 3 days by Prestoblue assay relative to control; type: functional; conditions: MIA PaCa-2, 72 h, time 3 day, read-out: GI
Outline: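 MiaPaCa2 cells were exposed for 3 days to single agents (Bcl2-family inhibitors or CDK9 degrader) at equimolar concentration. Viability was read by PrestoBlue.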

Chain of Cyclin-dependent kinase 7 (Homo sapiens) (P50613 whole entry): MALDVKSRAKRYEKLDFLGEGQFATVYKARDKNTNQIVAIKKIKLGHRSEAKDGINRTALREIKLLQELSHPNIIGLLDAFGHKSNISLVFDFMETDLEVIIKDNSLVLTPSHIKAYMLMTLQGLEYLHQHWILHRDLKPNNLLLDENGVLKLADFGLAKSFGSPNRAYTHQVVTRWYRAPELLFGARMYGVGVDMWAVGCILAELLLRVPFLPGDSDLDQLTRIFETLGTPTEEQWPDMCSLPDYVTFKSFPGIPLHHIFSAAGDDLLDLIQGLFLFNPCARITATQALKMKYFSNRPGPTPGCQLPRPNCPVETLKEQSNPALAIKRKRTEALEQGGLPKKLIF

In the case of `CN1CC[C@H](c2c(O)cc(O)c3c(=O)cc(-c4ccccc4Cl)oc23)[C@H](O)C1`, the Activity [1] is reported as “inactive”.

In the case of `CC1(C)CCC(c2ccc(Cl)cc2)=C(CN2CCN(c3ccc(C(=O)NS(=O)(=O)c4ccc(N[C@H](CCN5CCOCC5)CSc5ccccc5)c(S(=O)(=O)C(F)(F)F)c4)cc3)CC2)C1` [NAVITOCLAX], the inhibition of growth at 5 µM [2] is reported as 50%.
